Results: ChEMBL document CHEMBL4706553, “Discovery of potent small molecule PROTACs targeting mutant EGFR” (Eur J Med Chem, 2020)
Active and inactive are the calls of the source.

Columns and labels:
A-431 = assay: Antiproliferative activity against human A431 cells expressing wild type EGFR assessed as cell growth inhibition measured after 72 hrs by MTT assay; format: functional, cell-based; settings: A-431, 72 h
How it was run: (§1)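 Cells were seeded at 3000–8000/well and allowed 24 h, then exposed to serial compound concentrations for 72 h. MTT (5 mg/mL stock in PBS) was added for 4 h, supernatant removed and DMSO added. IC50, defined as 50% growth inhibition, was derived by nonlinear regression (log inhibitor vs response).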

HCC827 = assay: Antiproliferative activity against human HCC827 cells expressing EGFR del19 mutant assessed as cell growth inhibition measured after 72 hrs by MTT assay; format: functional, cell-based; settings: HCC827, 72 h
How it was run: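 HCC827 cells were kept in RPMI-1640 with 10% heat-inactivated FBS, 1% sodium pyruvate, 1% glutamine and 1% penicillin-streptomycin at 37 °C and 5% CO₂, seeded at 3000–8000/well and rested 24 h. Compounds were applied as a concentration series for 72 h. MTT (5 mg/mL stock in PBS) was given for 4 h, then medium was removed and DMSO added. IC50 came from nonlinear regression (log inhibitor vs response).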

NCI-H1975 = assay: Antiproliferative activity against human H1975 cells expressing EGFR L858R/T790M mutant assessed as cell growth inhibition measured after 72 hrs by MTT assay; format: functional, cell-based; settings: NCI-H1975, 72 h
How it was run: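 MTT assay on H1975 cells grown in RPMI-1640 with 10% heat-inactivated FBS and 1% penicillin-streptomycin at 37 °C and 5% CO₂. Cells were seeded at 3000–8000 per well and left 24 h, then exposed to a concentration series for 72 h. MTT (5 mg/mL stock in PBS) was added for 4 h, supernatant removed and formazan dissolved in DMSO. IC50 was fitted by nonlinear regression (log inhibitor vs response).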

HepG2 = assay: Antiproliferative activity against human HepG2 cells expressing VEGFR2 assessed as cell growth inhibition measured after 72 hrs by MTT assay; format: functional, cell-based; settings: HepG2, 72 h; how it was run: as §1
[1] = test system: Protein cereblon/Epidermal growth factor receptor (Homo sapiens), P00533+Q96SW2 [UNDEFINED MUTATION]; assay: Protac activity at CRBN/EGFR del19 mutant in human HCC827 cells assessed as induction of EGFR degradation at 333 nM measured after 24 hrs by Western blot analysis; format: cell-based
How it was run: (§2)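 HCC827 cells seeded at 0.5–1 × 10⁶ per well, grown 24 h, then treated at the stated concentrations for 24 h. EGFR^del19 level by Western blot with anti-EGFR antibody and β-actin loading control.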

[2] = test system: Protein cereblon/Epidermal growth factor receptor (Homo sapiens), P00533+Q96SW2 [UNDEFINED MUTATION]; assay: Protac activity at CRBN/EGFR del19 mutant in human HCC827 cells assessed as induction of EGFR degradation at 33 nM incubated for 24 hrs measured following compound wash-out for 24 to 48 hrs by Western blot analysis; format: cell-based
How it was run: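 HCC827 cells (RPMI-1640, 10% heat-inactivated FBS, 1% sodium pyruvate, 1% glutamine, 37 °C, 5% CO₂) treated at 33 nM for 24 h. Medium then replaced with compound-free medium, and protein harvested at the stated times. EGFR read by Western blot; n = 2.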

[3] = test system: Protein cereblon/Epidermal growth factor receptor (Homo sapiens), P00533+Q96SW2 [UNDEFINED MUTATION]; assay: Protac activity at CRBN/EGFR del19 mutant in human HCC827 cells assessed as induction of EGFR degradation at 33 nM measured after 24 hrs by Western blot analysis; format: cell-based; how it was run: as §2
[4] = test system: Protein cereblon/Epidermal growth factor receptor (Homo sapiens), P00533+Q96SW2 [UNDEFINED MUTATION]; assay: Protac activity at CRBN/EGFR del19 mutant in human HCC827 cells assessed as induction of EGFR degradation at 33 nM by Western blot analysis; format: cell-based; settings: time 12-72 hrs, TDE = time-dependent effect
How it was run: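 Time course in HCC827 cells at 33 nM, with protein harvested at each stated time point. EGFR^del19 detected by Western blot.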

[5] = test system: Protein cereblon/Epidermal growth factor receptor (Homo sapiens), P00533+Q96SW2 [UNDEFINED MUTATION]; assay: Protac activity at CRBN/EGFR del19 mutant in human HCC827 cells assessed as maximal induction of EGFR degradation at 33 nM measured after 48 hrs by Western blot analysis; format: cell-based
How it was run: (§3)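 HCC827 cells seeded at 0.5–1 × 10⁶ per well, then treated at the stated concentrations for 48 h. EGFR by Western blot; n = 3. DC₅₀ (concentration giving 50% EGFR loss) by nonlinear regression, log(inhibitor) vs response.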

[6] = biological target: T1, Protein cereblon/Epidermal growth factor receptor (Homo sapiens, UniProt P00533+Q96SW2); assay: Protac activity at CRBN/EGFR del19 mutant in human HCC827 cells assessed as induction of EGFR degradation measured after 48 hrs by Western blot analysis; format: cell-based; how it was run: as §3
Target sequence in this assay (P00533 whole entry, looked up, stated change not applied): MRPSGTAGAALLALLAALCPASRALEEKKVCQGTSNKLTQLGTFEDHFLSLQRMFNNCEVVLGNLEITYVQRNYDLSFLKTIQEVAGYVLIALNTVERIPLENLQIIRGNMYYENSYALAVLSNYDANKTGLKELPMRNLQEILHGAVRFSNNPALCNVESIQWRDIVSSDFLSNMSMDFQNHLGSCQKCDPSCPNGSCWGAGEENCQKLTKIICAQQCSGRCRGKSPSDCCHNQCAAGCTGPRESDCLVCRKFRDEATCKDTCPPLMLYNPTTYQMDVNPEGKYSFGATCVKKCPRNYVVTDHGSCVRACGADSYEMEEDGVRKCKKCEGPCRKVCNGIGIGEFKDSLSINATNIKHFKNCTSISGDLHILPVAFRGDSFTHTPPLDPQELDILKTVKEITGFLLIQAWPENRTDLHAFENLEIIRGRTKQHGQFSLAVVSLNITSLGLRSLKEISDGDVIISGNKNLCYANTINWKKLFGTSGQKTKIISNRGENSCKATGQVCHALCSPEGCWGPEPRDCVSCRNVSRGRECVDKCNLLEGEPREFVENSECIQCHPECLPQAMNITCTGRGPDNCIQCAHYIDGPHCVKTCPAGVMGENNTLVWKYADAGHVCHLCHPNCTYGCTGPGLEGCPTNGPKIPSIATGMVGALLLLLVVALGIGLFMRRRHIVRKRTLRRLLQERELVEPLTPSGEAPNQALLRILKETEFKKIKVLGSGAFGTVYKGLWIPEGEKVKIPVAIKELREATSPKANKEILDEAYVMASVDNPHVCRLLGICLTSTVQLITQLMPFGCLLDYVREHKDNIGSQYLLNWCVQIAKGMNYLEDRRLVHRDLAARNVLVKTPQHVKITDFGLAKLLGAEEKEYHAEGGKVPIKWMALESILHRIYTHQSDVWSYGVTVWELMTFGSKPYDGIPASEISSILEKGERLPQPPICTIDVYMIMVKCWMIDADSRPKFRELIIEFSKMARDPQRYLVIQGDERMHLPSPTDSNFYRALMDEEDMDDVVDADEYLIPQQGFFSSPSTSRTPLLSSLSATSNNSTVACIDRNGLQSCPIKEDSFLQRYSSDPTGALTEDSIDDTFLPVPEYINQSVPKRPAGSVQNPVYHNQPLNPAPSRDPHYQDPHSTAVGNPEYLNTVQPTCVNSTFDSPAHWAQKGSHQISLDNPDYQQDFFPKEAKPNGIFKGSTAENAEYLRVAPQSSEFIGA
Target sequence in this assay (Q96SW2 whole entry, looked up, stated change not applied): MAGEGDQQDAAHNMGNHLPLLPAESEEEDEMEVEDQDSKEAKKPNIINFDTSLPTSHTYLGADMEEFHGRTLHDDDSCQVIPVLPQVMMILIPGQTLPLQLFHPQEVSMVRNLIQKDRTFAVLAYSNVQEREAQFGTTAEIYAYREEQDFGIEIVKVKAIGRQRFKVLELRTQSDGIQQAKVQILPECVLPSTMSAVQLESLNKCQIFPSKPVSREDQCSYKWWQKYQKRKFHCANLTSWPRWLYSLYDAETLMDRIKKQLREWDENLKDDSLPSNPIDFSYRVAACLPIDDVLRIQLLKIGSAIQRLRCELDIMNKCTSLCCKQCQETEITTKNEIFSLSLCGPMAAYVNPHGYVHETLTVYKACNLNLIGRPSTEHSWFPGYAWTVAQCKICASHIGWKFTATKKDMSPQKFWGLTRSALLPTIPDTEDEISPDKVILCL

[7] = biological target: T1, Protein cereblon/Epidermal growth factor receptor; assay: Protac activity at CRBN/EGFR in human A431 cells assessed as induction of degradation of EGFR at 0.1 to 3.3 uM incubated for 48 hrs by Western blot analysis; format: cell-based; settings: A-431, dose 0.1-3.3 µM
[8] = test system: Protein cereblon/Epidermal growth factor receptor (Homo sapiens), P00533+Q96SW2 [UNDEFINED MUTATION]; assay: Protac activity at CRBN/EGFR del19 mutant in human HCC827 cells assessed as induction of EGFR degradation at 0.033 uM pretreated with ubiquitination inhibitor, MLN4924 for 2 hrs followed by incubation with compound for 24 hrs by Western blot analysis; format: cell-based
[9] = test system: Protein cereblon/Epidermal growth factor receptor (Homo sapiens), P00533+Q96SW2 [UNDEFINED MUTATION]; assay: Protac activity at CRBN/EGFR del19 mutant in human HCC827 cells assessed as induction of EGFR degradation at 0.033 uM pretreated with EGFR inhibitor, F for 2 hrs followed by incubation with compound for 24 hrs by Western blot analysis; format: cell-based
[10] = test system: Protein cereblon/Epidermal growth factor receptor (Homo sapiens), P00533+Q96SW2 [UNDEFINED MUTATION]; assay: Protac activity at CRBN/EGFR del19 mutant in human HCC827 cells assessed as induction of EGFR degradation at 0.033 uM pretreated with CRBN ligand, lenalidomide for 2 hrs followed by incubation with compound for 24 hrs by Western blot analysis; format: cell-based
[11] = test system: Protein cereblon/Epidermal growth factor receptor (Homo sapiens), P00533+Q96SW2 [UNDEFINED MUTATION]; assay: Protac activity at CRBN/EGFR del19 mutant in human HCC827 cells assessed as induction of EGFR degradation at 0.033 uM pretreated with proteasome inhibitor, MG132 for 2 hrs followed by incubation with compound for 24 hrs by Western blot analysis; format: cell-based
[12] = test system: Protein cereblon/Epidermal growth factor receptor (Homo sapiens), P00533+Q96SW2 [UNDEFINED MUTATION]; assay: Protac activity at CRBN/EGFR del19 mutant in human HCC827 cells assessed as induction of EGFR degradation at 0.033 uM pretreated with autophagy inhibitor, chloroquine for 2 hrs followed by incubation with compound for 24 hrs by Western blot analysis; format: cell-based
[13] = biological target: von Hippel-Lindau disease tumor suppressor/Epidermal growth factor receptor (Homo sapiens, UniProt P00533+P40337); assay: Protac activity at VHL/EGFR del19 mutant in human HCC827 cells assessed as induction of EGFR degradation measured after 24 hrs by Western blot analysis; format: cell-based; how it was run: as §2
von Hippel-Lindau disease tumor suppressor/Epidermal growth factor receptor, sequence (P00533 whole entry, looked up, stated change not applied): as the sequence (P00533 whole entry, looked up, stated change not applied) above
von Hippel-Lindau disease tumor suppressor/Epidermal growth factor receptor, sequence (P40337 whole entry, looked up, stated change not applied): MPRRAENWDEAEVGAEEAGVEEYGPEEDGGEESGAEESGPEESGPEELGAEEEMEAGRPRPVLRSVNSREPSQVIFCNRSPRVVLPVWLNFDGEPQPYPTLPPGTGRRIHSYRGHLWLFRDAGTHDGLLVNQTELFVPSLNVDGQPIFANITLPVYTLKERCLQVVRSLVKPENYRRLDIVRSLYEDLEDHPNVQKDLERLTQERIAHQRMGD

Protein cereblon/Epidermal growth factor receptor (Homo sapiens), P00533+Q96SW2 [UNDEFINED MUTATION], sequence (P00533 whole entry, looked up, stated change not applied): as the sequence (P00533 whole entry, looked up, stated change not applied) above
Protein cereblon/Epidermal growth factor receptor (Homo sapiens), P00533+Q96SW2 [UNDEFINED MUTATION], sequence (Q96SW2 whole entry, looked up, stated change not applied): as the sequence (Q96SW2 whole entry, looked up, stated change not applied) above

Work on `CN(CCOCCOCCOCCN1CCN(c2ccc(Nc3ncc4nc(Nc5ccccc5)n(C5CCCC5)c4n3)cc2)CC1)CC(=O)Nc1cccc2c1CN(C1CCC(=O)NC1=O)C2=O` (stereo not drawn) yielded an IC50 (A-431) of 1860 nM, an IC50 (HCC827) of 2 nM and an IC50 (NCI-H1975) of 3180 nM. The IC50 (HepG2) was > 5000 nM, the Activity [1] was “inactive” and the Activity [2] was “inactive”. The Activity [3] was “Active”, the Activity [4] was “Tde” and the Emax [5] was 82%. The DC50 [6] was 1.91 nM, the Activity [7] was “inactive” and the Activity [8] was “inactive”. The Activity [9] was “inactive”, the Activity [10] was “inactive” and the Activity [11] was “Active”. For the same compound, the Activity [12] was “inactive”.
In the case of `COc1cc2ncnc(Nc3ccc(F)c(Cl)c3)c2cc1OCCCCCOCCOCCC(=O)N[C@H](C(=O)N1C[C@H](O)C[C@H]1C(=O)NCc1ccc(-c2scnc2C)cc1)C(C)(C)C`, the DC50 [13] is reported as 11.7 nM.
In the case of `CN(CCOCCOCCN1CCN(c2ccc(Nc3ncc4nc(Nc5ccccc5)n(C5CCCC5)c4n3)cc2)CC1)CC(=O)Nc1cccc2c1CN(C1CCC(=O)NC1=O)C2=O` (stereo not drawn), the IC50 (A-431) is reported as 2670 nM, the IC50 (HCC827) is reported as 1.39 nM and the IC50 (NCI-H1975) is reported as 1210 nM. For the same compound, the IC50 (HepG2) was > 5000 nM, the Activity [1] was “inactive” and the Activity [3] was “Active”.
